Only some compounds are listed: those with a hit (about 1.6% of all), similar ones and a draw of the others.
sPLA2-III inh = human group III sPLA2 inhibitors, primary screen, biochemical, QFRET, BODIPY PC-A2 liposome substrate. Group 3 secretory phospholipase A2 (Homo sapiens), Q9NZ20. QFRET BODIPY PC-A2 liposome hydrolysis, fluorescence. inhibition, % at 12.2 µM. hit rate 0.56% among 370,000. AID 743126, 2013;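 active = inhibition above mean plus 3 SD of compounds lying within the high and low control bounds, cut at about 19% in these data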;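 note: 0% = median of test compound wells and 100% = no enzyme DMSO wells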
PLC-beta3 inh = human PLC-beta3 inhibitors, primary screen, biochemical, fluorescence. Purified PLC-beta3, fluorogenic substrate. inhibition, % at 12.2 µM. hit rate 0.18% among 370,000. AID 720704, 2013;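 note: 0% = median of compound wells on plate and 100% = full blocker control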
PLCg1 inh = PLC-gamma1 enzyme inhibitors, primary screen, biochemical, fluorescence, purified enzyme | fluorogenic substrate | inhibition, % at 12.2 µM | hit rate 0.84% among 370,000; in the data active = inhibition above about 9.5%
procasp3 activ = activators of human procaspase-3 D3A mutant, primary screen, biochemical, absorbance, PC-3 D3A mutant, single concentration | activation, % at 8.5 µM | Caspase-3 (Homo sapiens), P42574 | hit rate 0.11% among 330,000 | recombinant procaspase-3 D3A, Ac-DEVD-pNA absorbance 405 nm;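 active = activation above the mean of all tested compounds plus 3 SD, cut at about 21% in these data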;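 note: 0% = DMSO alone and 100% = DMSO wells spiked with extra 5 µM PC-3 D3A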
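System: Procaspase-3 D3A mutant. Medium: Zinc-free 300 mM NaCl, 50 mM HEPES, 0.01% Triton X-100. Schedule: 1 h preincubation plus 2 h reaction at 25 °C. Measured by: 405 nm absorbance of p-nitroaniline, reads at 0 and 120 min. Read-out: percent activation relative to control range.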
proCasp7 act = procaspase-7 activators, primary screen, counter-screen for procaspase-3 activator project, biochemical, absorbance, HTS, human; activation, % at 8.5 µM; recombinant procaspase-7, Ac-DEVD-pNA absorbance 405 nm; D23A/D198A/D206A triple mutant, cannot self-cleave; scale: DMSO 0, 5 µM enzyme 100; Caspase-7 (Homo sapiens), P55210; hit rate 0.093% among 330,000;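 active = percent activation above the screen-wide mean plus 3 SD, cut at about 25% in these data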
Target sequence (P55210 whole entry D23A/D198A/D206A): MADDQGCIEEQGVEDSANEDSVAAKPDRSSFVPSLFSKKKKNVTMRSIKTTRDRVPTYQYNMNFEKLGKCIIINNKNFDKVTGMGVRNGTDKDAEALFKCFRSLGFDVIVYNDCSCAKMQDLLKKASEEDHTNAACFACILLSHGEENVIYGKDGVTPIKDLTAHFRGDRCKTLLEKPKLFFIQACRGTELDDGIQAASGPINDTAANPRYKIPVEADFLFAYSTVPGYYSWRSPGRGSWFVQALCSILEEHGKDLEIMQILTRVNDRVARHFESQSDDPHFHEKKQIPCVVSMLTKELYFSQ
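Test system: Procaspase-7 triple mutant (PC-7 D3A). Also added: Ac-DEVD-pNA substrate, 400 µM as added. Schedule: 1 h enzyme–compound preincubation and 2 h substrate reaction, both 25 °C. Signal: p-Nitroaniline absorbance at 405 nm, read at 0 and 120 min. Control set: low DMSO alone, high DMSO plus 5 µM PC-7.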
PLCgamma1 ctr = PLC-gamma1 enzyme inhibitors, counter-screen for PLC-beta3 inhibitor project, biochemical, fluorescence | shares compounds with PLCg1 inh | purified PLC-gamma1, fluorogenic substrate | inhibition, % at 12.3 µM | hit rate 3.1% among 3,300 | AID 743258, 2014; in the data active = inhibition above about 9.5%
PLCbeta3 conf = PLC-beta3 inhibitor confirmation, biochemical, fluorescence, purified enzyme | shares compounds with PLCg1 inh | fluorogenic substrate fluorescence | inhibition, % at 12.3 µM | hit rate 1% among 3,300
Starred values were filed as active, the others as inactive; · = no result given. Cut-off read from the data, not from the text of the source, unless noted: active = inhibition above about 11%; inactive = the rest.

SMILES	sPLA2-III inh	PLC-beta3 inh	PLCg1 inh	procasp3 activ	proCasp7 act	PLCgamma1 ctr	PLCbeta3 conf
O=C(OCC#CCSc1nnc(-c2ccc(F)cc2)o1)c1ccc(F)cc1	3	6	10*	·	·	-8	-6
C=CCC[C@@H](Cc1ccc(F)cc1)C(=O)OC[C@@H]1CCCN1C(=O)[C@@H](CC=C)CC(=O)N[C@@H](CO)Cc1ccccc1	-28	5	11*	-3	5	-6	0
Cc1ccc(O)c(NC(=O)C2CC(c3cccc(Br)c3)=NO2)c1 (stereo unspecified)	-28	-6	1	0	0	·	·
CCCCNC(=O)C1(C)CCCCN1C(=O)c1ccc(F)c(C)c1 (stereo unspecified)	7	6	14*	·	·	-3	0
Cc1ccc(-n2c(SC3CCOC3=O)nc3ccccc3c2=O)cc1 (stereo unspecified)	·	·	·	0	10	·	·
Cc1ccccc1N1CCN(S(=O)(=O)c2ccc3c(c2)oc(=O)n3C)CC1	-5	1	-2	·	·	·	·
S=c1[nH]nc(-c2ccco2)n1/N=C/c1ccccc1Cl	18	-2	0	-4	-20	·	·
CS(=O)(=O)N(CC(=O)Nc1ccccc1C(=O)N1CCCC1)c1ccc2c(c1)OCO2	8	3	9.6*	-3	-10	8	0
Cc1ccc2c(c1)C1CS(=O)(=O)N(CCc3ccccc3)CN1C2 (stereo unspecified)	12	-12	-9	·	·	·	·
CSc1sc(C(=O)NC(=O)NCc2ccncc2)c(C)c1-c1ccon1	-2	-14	-4	5	-1	·	·
O=[N+]([O-])c1cc(Br)cc(/C=N/n2cnnc2)c1O	2	0	-2	-7	0	·	·
NC(=O)NOCc1ccc(F)cc1Cl	9	-4	-3	-3	-5	·	·
c1ccc(CCn2c(SCc3ccccc3)nnc2-c2ccncc2)cc1	11	2	9.9*	7	-5	-5	-4
Cc1cccc(NC(=O)CCc2ccccc2)c1C	1	4	12*	4	-2	-10	0
COc1ccc(CCN2CC(C(=O)N(C)CC(=O)Nc3ccc(F)c(F)c3F)CC2=O)cc1OC (stereo unspecified)	16	-1	11*	·	·	-4	-1
O=C(CNC(=O)c1ccccc1Br)NCC(c1ccco1)N1CCCCC1 (stereo unspecified)	3	-7	-2	·	·	·	·
C=CCN=C1NC(c2ccc(Cl)cc2)C(C(=O)OC)=C(C)N1C (stereo unspecified)	2	2	3	·	·	·	·
COC(=O)[C@H](C)NC(=O)/C=C/c1ccc(OC)cc1	-3	10	9.8*	2	-6	7	3
CC(C)CCN(C(=O)CCCSc1nc2ccccc2[nH]1)c1c(N)n(Cc2ccccc2)c(=O)[nH]c1=O	-10	-3	-9	3	7	·	·
O=C(CCNc1cc(Cl)cc(Cl)c1)c1cccs1	-20	5	13*	-5	-13	11*	4
O=C(O)CN1C(=O)C2C3CCC(C3)C2C1=O (stereo unspecified)	2	8	14*	·	·	-5	-2
CN(C)C(CNC(=O)c1c(F)cccc1Cl)c1ccco1 (stereo unspecified)	15	-5	11*	-5	-7	-6	-2
